Bioassay records: PubChem, several laboratories
Most compounds without a hit are left out; they make up all but 2.6% or so of the library.
Apaf1 inhib = human Apaf-1 inhibition. inhibition, % at 20 µM. reconstituted apoptosome caspase-3 activity, DEVD-Rh110 fluorescence. AID 489030. O14727. 330,000 tested, 0.71% active; active = inhibition of at least 40% at 20 µM
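System: reconstituted apoptosome with Apaf-1, cytochrome c, caspase-9, procaspase-3, dATP; Signal: Rh110 fluorescence intensity; Schedule: 30 min compound preincubation, 50 min activation, room temperature; Reagent: cytochrome c trigger plus (Z-DEVD)2-Rh110 caspase-3 substrate.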
TDP2 absorb = blocks human TDP2 phosphodiesterase activity. 370,000 tested, 0.34% active. inhibition, % at 12.8 µM. recombinant TDP2, T5PNP hydrolysis, p-nitrophenol absorbance 415 nm. AID 720702. O95551;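 active = inhibition above the mean of all tested compounds plus 3 SD, set per campaign, cut at about 25% in these data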
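Incubation: 2 h at 37 °C; Test system: recombinant human TDP2; Quantity: enzyme 120 nM; Read-out basis: percent inhibition; Medium: 50 mM Tris-HCl pH 7.5 with Mg2+, KCl, DTT, BSA; Repeats: single replicate; Compound: 12.8 µM single point, 1% DMSO; Signal: epi absorbance; Reagent: 5 mM T5PNP chromogenic substrate; Benchmarks: no-enzyme high, DMSO-plus-enzyme low.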
GSTO1 inh = counter-screen for RBBP9 inhibitors: inhibitors of human GSTO1; AID 1974; P78417; 300,000 tested, 1.1% active; recombinant GSTO1, activity-based probe fluorescence polarization; inhibition, % at 5.96 µM;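 active = inhibition above the campaign mean inhibition plus 3 SD, cut at about 35% in these data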
PAD4 inh = blocks human protein arginine deiminase 4 | recombinant PAD4, RCA probe fluorescence polarization | inhibition, % at 6.36 µM | 330,000 tested, 0.41% active | AID 485272;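 active = percent inhibition above a cutoff equal to the mean of all tested compounds plus 3 SD, cut at about 15% in these data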
PRMT1 inh = inhibitors of human PRMT1 | inhibition, % at 2.79 µM | 370,000 tested, 1.3% active | recombinant PRMT1, activity-based probe fluorescence polarization;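 active = inhibition above about 21% made by adding two undisclosed values, limit read from the data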
Apaf-1 inh conf = confirmation of Apaf-1 inhibitors; shares compounds with Apaf1 inhib; reconstituted apoptosome, caspase-3 DEVD-Rh110 fluorescence; inhibition, % at 20 µM; 1,800 tested, 25% active;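 active = mean inhibition of at least 40% at 20 µM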
Rh110 quench = interferes with Rh110 fluorescence, flagging false Apaf-1 inhibitors; shares compounds with Apaf1 inhib; 1,800 tested, under 10 active; activation (fluorescence interference), % at 20 µM; Rh110 fluorescence interference, quenched caspase reaction;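 active = signal rise of 40% or more at 20 µM, treated as a fluorescence artifact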
Apaf1 inh interf = shows fluorescence interference in the Apaf-1 inhibitor assay format | 460 tested, under 10 active | shares compounds with Apaf1 inhib | fluorescence interference counterscreen, Apaf-1 assay format | AID 588538 | IC50, µM; call rule not given here
Hits are given with their value; – = inactive; · = no result given.

SMILES	Apaf1 inhib	TDP2 absorb	GSTO1 inh	PAD4 inh	PRMT1 inh	Apaf-1 inh conf	Rh110 quench	others
O=C(CCc1ccccc1)N[C@H]1[C@@H](O)CCC[C@]12C(=O)N(Cc1ccccc1)c1ccccc12	·	–	·	·	–	·	·
COC(=O)C1=C(C)N(Cc2ccccc2)C(=NCCc2c[nH]c3ccccc23)N[C@H]1c1ccccc1	69	·	·	–	·	–	–
C#CCOCCOCCOCCNc1nc(N2CCN(C(=O)[C@H](CCCCN)n3cc([C@@H](N)C(C)CC)nn3)CC2)nc(N2CCN(C(=O)[C@H](Cc3cc4ccccc4[nH]3)n3cc([C@@H](N)C(C)CC)nn3)CC2)n1 (some centres undefined)	53	·	·	–	·	–	–
C=CCC[C@@H](Cc1ccc(F)cc1)C(=O)OC[C@@H]1CCCN1C(=O)[C@@H](CC=C)CC(=O)N(CCO)Cc1ccccc1	48	–	·	–	–	–	–
CSCCC(NC(=O)COc1ccccc1)C(=O)N1CCC(C(N)=O)CC1 (centres undefined)	63.7	–	·	–	–	–	–
c1ccc(C2(CN3CCNC[C@H]3Cc3cccc4ccccc34)CC2)cc1	53	–	–	–	–	–	–
COc1ccccc1NC(=O)OCCCN1CCC2(CCC(C)CC2)C1=O (centres undefined)	·	–	·	·	–	·	·
Cc1cc(/C=C2\SC(=S)NC2=O)c(C)n1-c1ccccc1	–	–	–	–	–	·	·
CCC[C@@H](CN1CCC[C@H]1CN1C(N)=NC[C@H]1CC(C)C)N1C[C@@H]([C@H](C)CC)N(CCc2ccc(Cl)c(Cl)c2)C1=N	64	–	·	–	–	–	–
CCCCc1c(-c2cccc(Cl)c2)ncn1CCc1ccccc1OC	·	–	·	·	–	·	·
COCCNC(=O)CN(c1cccc(OC)c1)S(=O)(=O)c1ccc(C)cc1	57.1	–	–	–	–	–	–
CCN(CC)CCOC(=O)c1ccc(N/C=C(/C#N)c2nc(-c3ccc(OC)c(OC)c3)cs2)cc1	55	–	–	–	–	67	–	Apaf1 inh interf=–
COCCCNC(=S)N1CCN(S(C)(=O)=O)CC1	–	–	–	–	–	·	·
CN(CC#Cc1ccccc1)C(N)=NC(=O)/C=C/c1ccccc1	·	–	·	·	–	·	·
COc1cccc(-c2nnc(SC(C(=O)c3c[nH]c4ccccc34)c3ccccc3)n2C)c1 (centres undefined)	43	–	–	–	–	–	–
COc1cc(NC(=O)c2cc([N+](=O)[O-])ccc2NC(=O)CNCc2ccccn2)cc(OC)c1	–	–	–	–	–	·	·
c1cc2c3c(cccc3c1)C(N1CCCCCC1)=N2	–	–	–	–	–	·	·
CC(=O)Nc1cc(-c2ccc(S(C)(=O)=O)cc2)cn2c(-c3ccc(F)c(Cl)c3)cnc12	·	–	·	·	–	·	·
O=C1C(NS(=O)(=O)c2cccs2)=C(N2CCN(c3ccccc3)CC2)C(=O)c2ccccc21	41	–	–	–	–	–	–
CC(=O)NC1N=C(C)N(c2ccccc2)C1=O (centres undefined)	70	–	–	–	–	–	–
C=CCC[C@@H](Cc1ccc(F)cc1)C(=O)OC[C@H]1CCCN1C(=O)[C@@H](CC=C)CC(=O)N[C@H](CO)Cc1ccccc1	40	–	·	–	–	–	–
CCOc1ccc(CN(C)C(=O)CNC(=O)c2ccc3ccccc3c2)cc1OC	–	–	–	–	–	·	·
C#CCOCCOCCOCCNc1nc(N2CCN(C(=O)CCCCCCCCCCNC(=O)Cn3cc(C[C@@H](C)O)nn3)CC2)nc(N2CCN(C(=O)CCCCCCCCCCNC(=O)[C@@H]([C@H](C)CC)n3cc(CCCCCN)nn3)CC2)n1	54	·	–	–	·	50	–	Apaf1 inh interf=–
CC[C@H](C)Cc1cn([C@@H](CCCCN)C(=O)NCCCCCCCCCCC(=O)N2CCNCC2)nn1	46	–	–	–	–	–	–
